Data as given in ChEMBL document CHEMBL4261518, “Side chain-functionalized aniline-derived ursolic acid derivatives as multidrug resistance reversers that block the nuclear factor-kappa B (NF-κB) pathway and cell proliferation” (Medchemcomm, 2017).

Experiments:
[1] = system: MGC-803; test: Cytotoxicity against human MGC803 cells after 48 hrs by MTT assay; assay type: functional, cell-based; settings: MGC-803, 48 h
Outline: (§1)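 Cells grown overnight in DMEM + 10% FBS at 37 °C under 5% CO2, then given a range of compound concentrations for 48 h. MTT added for about 4 h, medium replaced by DMSO, absorbance read at 570/630 nm. IC50 reported as mean ± SD of five independent experiments.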

[2] = Cytotoxicity against human SPCA2 cells after 48 hrs by MTT assay; assay type: functional, cell-based; settings: SPCA2, 48 h; outline: as §1
[3] = system: NCI-H460; test: Cytotoxicity against human NCI-H460 cells after 48 hrs by MTT assay; assay type: functional, cell-based; settings: NCI-H460, 48 h; outline: as §1
[4] = system: A549; test: Cytotoxicity against human A549 cells after 48 hrs by MTT assay; assay type: functional, cell-based; settings: A549, 48 h; outline: as §1
[5] = system: T-24; test: Cytotoxicity against human T24 cells after 48 hrs by MTT assay; assay type: functional, cell-based; settings: T-24, 48 h; outline: as §1
[6] = system: L02; test: Cytotoxicity against human HL7702 cells after 48 hrs by MTT assay; assay type: cell-based; settings: L02, 48 h; outline: as §1
[7] = Inhibition of TNFalpha-induced NF-kB (unknown origin) activation expressed in human NCI-H460 cells after 7 hrs by luciferase reporter gene assay; assay type: cell-based; settings: NCI-H460, 7 h
Outline: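 NCI-H460 cells transiently co-transfected with pNF-κB-Luc reporter and pSV-β-galactosidase internal control by lipofectamine. Medium changed after 6 h, then 6 h further culture. TNF-α (15 ng ml–1) plus compound given together for 7 h. Luciferase ratio to TNF-α-only cells, corrected for non-TNF background and viability. IC50 from sigmoidal variable-slope fit.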

[8] = Cytotoxicity against human NCI-H460/DOX cells after 48 hrs by MTT assay; assay type: functional, cell-based; settings: NCI-H460, 48 h; outline: as §1
[9] = Resistant factor, ratio of IC50 for human NCI-H460/DOX cells to IC50 for human NCI-H460 cells; assay type: functional
[10] = system: HepG2; test: Cytotoxicity against human HepG2 cells after 48 hrs by MTT assay; assay type: functional, cell-based; settings: HepG2, 48 h; outline: as §1
[11] = Cytotoxicity against human HepG2/DOX cells after 48 hrs by MTT assay; assay type: functional, cell-based; outline: as §1
[12] = Resistant factor, ratio of IC50 for human HepG2/DOX cells to IC50 for human HepG2 cells; assay type: functional
[13] = system: NCI-H460; test: Cytotoxicity against human NCI-H460 cells harboring pNF-kB-Luc assessed as reduction in cell viability after 7 hrs by MTT assay relative to control; set-up: concentration or dose not given beside the values; settings: nci-h460, 7 h

Question: What does the source list for `C[C@H]1[C@H](C)CC[C@]2(C(=O)Nc3ccccc3)CC[C@]3(C)C(=CC[C@@H]4[C@@]5(C)CCC(=O)C(C)(C)[C@@H]5CC[C@]43C)[C@H]12`?
Answer: IC50 [1]: 15.1 µM; IC50 [2]: 13.5 µM; IC50 [3]: 12.9 µM; IC50 [4]: 16.3 µM; IC50 [5]: 13.6 µM; IC50 [6]: > 50 µM; IC50 [7]: 7.13 µM; IC50 [8]: 25.7 µM; Ratio IC50 [9]: 1.99; IC50 [10]: 18.1 µM; IC50 [11]: 36.7 µM; Ratio IC50 [12]: 2.02; Activity [13]: < 5%

Question: Which results are given for `Cc1ccc(NC(=O)COC(=O)[C@]23CC[C@@H](C)[C@H](C)[C@H]2C2=CC[C@@H]4[C@@]5(C)CCC(=O)C(C)(C)[C@@H]5CC[C@@]4(C)[C@]2(C)CC3)cc1`?
Answer: IC50 [1]: 16.6 µM; IC50 [2]: 15.6 µM; IC50 [3]: 10.9 µM; IC50 [4]: 13.1 µM; IC50 [5]: 15.7 µM; IC50 [6]: > 50 µM; IC50 [7]: 8.04 µM; IC50 [8]: 23.8 µM; Ratio IC50 [9]: 2.18; IC50 [10]: 20.1 µM; IC50 [11]: 39.7 µM; Ratio IC50 [12]: 1.98; Activity [13]: < 5%

Question: With `C[C@H]1[C@H](C)CC[C@]2(C(=O)NCCN(C)C)CC[C@]3(C)C(=CC[C@@H]4[C@@]5(C)CCC(=O)C(C)(C)[C@@H]5CC[C@]43C)[C@H]12` as the compound, how does the IC50 [1] read?
Answer: 7.35 µM

Question: What about the IC50 [2] of the same compound?
Answer: 6.91 µM

Question: What about the IC50 [3] of the same compound?
Answer: 4.35 µM

Question: And the IC50 [4]?
Answer: 6.01 µM

Question: And the IC50 [5]?
Answer: 6.35 µM

Question: And the IC50 [6]?
Answer: > 50 µM

Question: What about the IC50 [7] of the same compound?
Answer: 0.94 µM

Question: What about the IC50 [8] of the same compound?
Answer: 6.8 µM

Question: And the “Ratio IC50” value [9]?
Answer: 1.56

Question: What about the IC50 [10] of the same compound?
Answer: 9.05 µM

Question: And the IC50 [11]?
Answer: 11.4 µM

Question: What about the “Ratio IC50” value [12] of the same compound?
Answer: 1.26

Question: And the Activity [13]?
Answer: < 5%

Question: Which results are given for `CC(=O)O[C@H]1CC[C@]2(C)[C@H]3CC=C4[C@@H]5[C@@H](C)[C@H](C)CC[C@]5(C(=O)Nc5ccccc5)CC[C@@]4(C)[C@]3(C)CC[C@H]2C1(C)C`?
Answer: IC50 [1]: 14.8 µM; IC50 [2]: 11.7 µM; IC50 [3]: 11.4 µM; IC50 [4]: 12.9 µM; IC50 [5]: 13.1 µM; IC50 [6]: > 50 µM; IC50 [7]: 2.33 µM; IC50 [8]: 17.2 µM; Ratio IC50 [9]: 1.52; IC50 [10]: 12.6 µM; IC50 [11]: 27.4 µM; Ratio IC50 [12]: 2.17; Activity [13]: < 5%

Question: With `C[C@H]1[C@H](C)CC[C@]2(C(=O)OCC(=O)Nc3ccccc3)CC[C@]3(C)C(=CC[C@@H]4[C@@]5(C)CCC(=O)C(C)(C)[C@@H]5CC[C@]43C)[C@H]12` as the compound, how does the IC50 [1] read?
Answer: 16.1 µM

Question: What about the IC50 [2] of the same compound?
Answer: 16.3 µM

Question: What about the IC50 [3] of the same compound?
Answer: 13.8 µM

Question: What about the IC50 [4] of the same compound?
Answer: 14.1 µM

Question: And the IC50 [5]?
Answer: 16 µM

Question: What about the IC50 [6] of the same compound?
Answer: > 50 µM

Question: And the IC50 [7]?
Answer: 10.3 µM

Question: And the IC50 [8]?
Answer: 26.6 µM

Question: And the “Ratio IC50” value [9]?
Answer: 1.94

Question: What about the IC50 [10] of the same compound?
Answer: 24.2 µM

Question: And the IC50 [11]?
Answer: > 50 µM

Question: What about the Activity [13] of the same compound?
Answer: < 5%

Question: For `Cc1ccc(NC(=O)[C@]23CC[C@@H](C)[C@H](C)[C@H]2C2=CC[C@@H]4[C@@]5(C)CCC(=O)C(C)(C)[C@@H]5CC[C@@]4(C)[C@]2(C)CC3)cc1`, which IC50 [1] is on record?
Answer: 18.6 µM

Question: What about the IC50 [2] of the same compound?
Answer: 17.3 µM

Question: And the IC50 [3]?
Answer: 11.9 µM

Question: And the IC50 [4]?
Answer: 17.9 µM

Question: What about the IC50 [5] of the same compound?
Answer: 20.1 µM

Question: And the IC50 [6]?
Answer: > 50 µM

Question: What about the IC50 [7] of the same compound?
Answer: 5.43 µM

Question: What about the IC50 [8] of the same compound?
Answer: 20.9 µM

Question: And the “Ratio IC50” value [9]?
Answer: 1.76

Question: And the IC50 [10]?
Answer: 17.6 µM

Question: And the IC50 [11]?
Answer: 28.5 µM

Question: And the “Ratio IC50” value [12]?
Answer: 1.62

Question: And the Activity [13]?
Answer: < 5%

Question: For `CC(=O)O[C@H]1CC[C@]2(C)[C@H]3CC=C4[C@@H]5[C@@H](C)[C@H](C)CC[C@]5(C(=O)Nc5ccc(C)cc5)CC[C@@]4(C)[C@]3(C)CC[C@H]2C1(C)C`, which IC50 [1] is on record?
Answer: 13.4 µM

Question: What about the IC50 [2] of the same compound?
Answer: 11.2 µM

Question: And the IC50 [3]?
Answer: 9.6 µM

Question: And the IC50 [4]?
Answer: 10.3 µM

Question: What about the IC50 [5] of the same compound?
Answer: 10.6 µM

Question: What about the IC50 [6] of the same compound?
Answer: > 50 µM

Question: What about the IC50 [7] of the same compound?
Answer: 2.26 µM

Question: And the IC50 [8]?
Answer: 13.5 µM

Question: What about the “Ratio IC50” value [9] of the same compound?
Answer: 1.4

Question: What about the IC50 [10] of the same compound?
Answer: 12.5 µM

Question: And the IC50 [11]?
Answer: 20.4 µM

Question: What about the “Ratio IC50” value [12] of the same compound?
Answer: 1.63

Question: And the Activity [13]?
Answer: < 5%

Question: For `CC(=O)O[C@H]1CC[C@]2(C)[C@H]3CC=C4[C@@H]5[C@@H](C)[C@H](C)CC[C@]5(C(=O)Nc5ccc(C)c(C)c5)CC[C@@]4(C)[C@]3(C)CC[C@H]2C1(C)C`, which IC50 [1] is on record?
Answer: 15 µM

Question: And the IC50 [2]?
Answer: 12.2 µM

Question: And the IC50 [3]?
Answer: 10.4 µM

Question: What about the IC50 [4] of the same compound?
Answer: 12.4 µM

Question: And the IC50 [5]?
Answer: 16.6 µM

Question: And the IC50 [6]?
Answer: > 50 µM

Question: What about the IC50 [7] of the same compound?
Answer: 4.8 µM

Question: What about the IC50 [8] of the same compound?
Answer: 18.9 µM

Question: And the “Ratio IC50” value [9]?
Answer: 1.81

Question: What about the IC50 [10] of the same compound?
Answer: 17.4 µM

Question: And the IC50 [11]?
Answer: 26.2 µM

Question: What about the “Ratio IC50” value [12] of the same compound?
Answer: 1.51

Question: And the Activity [13]?
Answer: < 5%

Question: Which IC50 [1] does the source give for `COc1ccc(NC(=O)[C@]23CC[C@@H](C)[C@H](C)[C@H]2C2=CC[C@@H]4[C@@]5(C)CC[C@H](OC(C)=O)C(C)(C)[C@@H]5CC[C@@]4(C)[C@]2(C)CC3)cc1` here?
Answer: 25.2 µM

Question: And the IC50 [2]?
Answer: 13.7 µM

Question: What about the IC50 [3] of the same compound?
Answer: 10.6 µM

Question: And the IC50 [4]?
Answer: 31.1 µM

Question: And the IC50 [5]?
Answer: 23.8 µM

Question: And the IC50 [6]?
Answer: > 50 µM

Question: And the IC50 [7]?
Answer: 3.64 µM

Question: And the IC50 [8]?
Answer: 22.6 µM

Question: And the “Ratio IC50” value [9]?
Answer: 2.12

Question: What about the IC50 [10] of the same compound?
Answer: 24.5 µM

Question: What about the IC50 [11] of the same compound?
Answer: 47.1 µM

Question: What about the “Ratio IC50” value [12] of the same compound?
Answer: 1.92

Question: And the Activity [13]?
Answer: < 5%

Question: Which IC50 [1] does the source give for `CC(=O)O[C@H]1CC[C@]2(C)[C@H]3CC=C4[C@@H]5[C@@H](C)[C@H](C)CC[C@]5(C(=O)N5CCN(C)CC5)CC[C@@]4(C)[C@]3(C)CC[C@H]2C1(C)C` here?
Answer: 21.6 µM

Question: And the IC50 [2]?
Answer: 29.2 µM

Question: And the IC50 [3]?
Answer: 21.2 µM

Question: What about the IC50 [4] of the same compound?
Answer: 24.2 µM

Question: What about the IC50 [5] of the same compound?
Answer: 25.4 µM

Question: And the IC50 [6]?
Answer: > 50 µM

Question: And the IC50 [7]?
Answer: 4.8 µM

Question: What about the IC50 [8] of the same compound?
Answer: 49.7 µM

Question: What about the “Ratio IC50” value [9] of the same compound?
Answer: 2.35

Question: And the IC50 [10]?
Answer: 27 µM

Question: What about the IC50 [11] of the same compound?
Answer: > 50 µM

Question: What about the Activity [13] of the same compound?
Answer: < 5%
